The source of these data is ChEMBL document CHEMBL1157001, “Synthesis and antibacterial evaluation of isoxazolinyl oxazolidinones: Search for potent antibacterial” (2009).

≈ marks a conversion by molar mass, not a printed value. Calls of active or inactive are those of the source.

In one experiment the test system is Streptococcus pyogenes. The experiment in a line: Antibacterial activity against Streptococcus pyogenes after 24 hrs. The experiment is classed as functional. The method, boiled down: (§1)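 Broth microdilution MIC per NCCLS protocol in Mueller Hinton broth. Strains grown on nutrient agar at 37 °C for 24 h, then suspended in normal saline with 0.05% Tween 20. Inoculum was a McFarland-matched suspension diluted into medium. Compounds were dissolved in DMSO at 1 mg/mL stock and serially twofold diluted, top concentration 50 µg/mL. Plates incubated 35 °C, moist dark chamber, 24 h. MIC read spectrophotometrically.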

The test system of the next experiment is Escherichia coli. Briefly: Antibacterial activity against Escherichia coli ATCC 9637 after 24 hrs. In kind it is functional, organism-based. In short, it runs like this: as §1
Another experiment deals with Enterococcus faecalis. The experiment in a line: Antibacterial activity against Enterococcus faecalis MTCC 439 after 24 hrs. In kind it is functional. The note with it: MTCC 439, 24 h. The method, boiled down: as §1
Experiment [1] relates to Staphylococcus aureus. Briefly: Antibacterial activity against […] Staphylococcus aureus ATCC 29213 after 24 hrs. The following applies: ATCC 29213, 24 h. In kind it is functional.
A further experiment relates to Klebsiella pneumoniae. Briefly: Antibacterial activity against Klebsiella pneumoniae ATCC 27736 after 24 hrs. The following applies: ATCC 27736, 24 h. The experiment is classed as functional. The method, boiled down:
as §1

In another experiment the test system is Bacillus cereus. Briefly: Antibacterial activity against Bacillus cereus MTCC 430 after 24 hrs. The experiment is classed as functional. The following applies: MTCC 430, 24 h. The method, boiled down:
as §1

Another experiment deals with Pseudomonas aeruginosa. The experiment in a line: Antibacterial activity against Pseudomonas aeruginosa ATCC BAA427 after 24 hrs. The experiment is classed as functional, organism-based. The method, boiled down: as §1
In experiment [2] the test system is Staphylococcus aureus. The experiment in a line: Antibacterial activity against methicillin-resistant Staphylococcus aureus ATCC 70069 after 24 hrs. The experiment is classed as functional. The note with it: ATCC 70069, 24 h.
Experiment [3] deals with Staphylococcus aureus. Briefly: Antibacterial activity against floxacin and methicillin-resistant Staphylococcus aureus ATCC 25923 after 24 hrs. The experiment is classed as functional. The following applies: ATCC 25923, 24 h.

For orientation: MIC means the smallest concentration in the dilution series that meets the test's criterion for growth inhibition. High values mean weaker potency, low ones greater potency. Regarding `CC(=O)NC[C@H]1CN(c2ccc(N3CCN(C(=O)C4CC(c5ccc(C)cc5)=NO4)CC3)c(F)c2)C(=O)O1` (mixture of isomers), the MIC against Streptococcus pyogenes is 0.746 µM; with Enterococcus faecalis, 0.746 µM; against Staphylococcus aureus [1] it was 2.98 µM; against Klebsiella pneumoniae it was 0.363 µM; with Bacillus cereus it was 0.363 µM; with Staphylococcus aureus [2], 1.49 µM. The molecule further displayed an MIC in the experiment on Staphylococcus aureus [3] of 0.363 µM. Further, the result in the experiment on Escherichia coli and with Pseudomonas aeruginosa was inactive.
In the case of `CC(=O)NC[C@H]1CN(c2ccc(N3CCN(C(=O)C4CC(c5ccccn5)=NO4)CC3)c(F)c2)C(=O)O1` (mixture of isomers), the MIC against Streptococcus pyogenes amounted to 0.372 µM; in the experiment on Enterococcus faecalis, 0.372 µM; against Staphylococcus aureus [1] it was 1.53 µM; in the experiment on Klebsiella pneumoniae, 0.765 µM; in the experiment on Bacillus cereus it was 0.765 µM; against Staphylococcus aureus [2], 1.53 µM. In the experiment with Staphylococcus aureus [3], the MIC is 0.765 µM. In addition, the outcome in the experiment on Escherichia coli and in the experiment with Pseudomonas aeruginosa was inactive.
As to `CC(=O)NC[C@H]1CN(c2ccc(N3CCN(C(=O)C4CC(c5ccc(Cl)c(Cl)c5)=NO4)CC3)c(F)c2)C(=O)O1` (mixture of isomers), the MIC against Streptococcus pyogenes was 0.329 µM; against Enterococcus faecalis, 0.329 µM; against Staphylococcus aureus [1] it was 2.7 µM; in the experiment with Klebsiella pneumoniae it was 0.329 µM; in the experiment on Bacillus cereus, 0.156 µM; in the experiment on Staphylococcus aureus [2], 0.329 µM. Moreover, in the experiment on Staphylococcus aureus [3], the MIC stood at 0.329 µM. Besides, the outcome in the experiment on Escherichia coli and with Pseudomonas aeruginosa was inactive.
Regarding `CC(=O)NC[C@H]1CN(c2ccc(N3CCN(C(=O)C4CC(c5ccc6c(c5)OCO6)=NO4)CC3)c(F)c2)C(=O)O1` (mixture of isomers), the MIC against Streptococcus pyogenes amounted to 0.344 µM; with Enterococcus faecalis, 0.344 µM; in the experiment on Staphylococcus aureus [1], 2.82 µM; in the experiment on Klebsiella pneumoniae, 0.163 µM; in the experiment on Bacillus cereus, 0.344 µM; in the experiment with Staphylococcus aureus [2], 0.344 µM. Also, it took 0.163 µM to inhibit growth against Staphylococcus aureus [3] (MIC). The outcome in the experiment on Escherichia coli and in the experiment with Pseudomonas aeruginosa was inactive.
For `CC(=O)NC[C@H]1CN(c2ccc(N3CCN(C(=O)C4CC(c5ccccc5)=NO4)CC3)c(F)c2)C(=O)O1` (mixture of isomers), the MIC against Streptococcus pyogenes, in the experiment with Enterococcus faecalis, against Staphylococcus aureus [1], against Klebsiella pneumoniae, against Bacillus cereus and in the experiment on Staphylococcus aureus [2] was 24.6 µM in each case. Further, in the experiment with Staphylococcus aureus [3], 24.6 µM was the least that counted as inhibitory (MIC). For the same molecule, the outcome with Escherichia coli and in the experiment with Pseudomonas aeruginosa was inactive.
Regarding `CC(=O)NC[C@H]1CN(c2ccc(N3CCN(C(=O)C4CC(c5cccs5)=NO4)CC3)c(F)c2)C(=O)O1` (mixture of isomers), the MIC against Streptococcus pyogenes was found to be 12.1 µM; against Enterococcus faecalis it was 24.3 µM; in the experiment with Staphylococcus aureus [1], 24.3 µM; against Klebsiella pneumoniae, 6.06 µM; with Bacillus cereus it was 6.06 µM; with Staphylococcus aureus [2], 24.3 µM. In addition, in the experiment with Staphylococcus aureus [3], the MIC is 6.06 µM. The outcome in the experiment with Escherichia coli and in the experiment on Pseudomonas aeruginosa was inactive.
As for `CN[C@H](CC(C)C)C(=O)N[C@H]1C(=O)N[C@@H](CC(N)=O)C(=O)N[C@H]2C(=O)N[C@H]3C(=O)N[C@H](C(=O)N[C@H](C(=O)O)c4cc(O)cc(O)c4-c4cc3ccc4O)[C@H](O)c3ccc(c(Cl)c3)Oc3cc2cc(c3O[C@@H]2O[C@H](CO)[C@@H](O)[C@H](O)[C@H]2O[C@H]2C[C@](C)(N)[C@H](O)[C@H](C)O2)Oc2ccc(cc2Cl)[C@H]1O` [VANCOMYCIN], the minimum inhibitory concentration (MIC) with Streptococcus pyogenes turned out to be 0.262 µM (≈ 0.38 µg/mL); in the experiment with Enterococcus faecalis it was 0.525 µM (≈ 0.761 µg/mL); in the experiment on Staphylococcus aureus [1] it was 1.05 µM (≈ 1.52 µg/mL); against Klebsiella pneumoniae it was 0.262 µM (≈ 0.38 µg/mL); with Bacillus cereus, 0.128 µM (≈ 0.185 µg/mL); with Staphylococcus aureus [2], 4.21 µM (≈ 6.1 µg/mL). Besides, in the experiment on Staphylococcus aureus [3], the MIC worked out at 0.262 µM (≈ 0.38 µg/mL).
On to `CC(=O)NC[C@H]1CN(c2ccc(N3CCN(C(=O)C4CC(c5ccc(C(F)(F)F)cc5)=NO4)CC3)c(F)c2)C(=O)O1` (mixture of isomers), for which the MIC with Streptococcus pyogenes stood at 0.676 µM; with Enterococcus faecalis it was 0.329 µM; against Staphylococcus aureus [1], 2.7 µM; in the experiment with Klebsiella pneumoniae it was 0.676 µM; with Bacillus cereus, 0.676 µM; with Staphylococcus aureus [2], 0.676 µM. The same molecule displayed an MIC in the experiment on Staphylococcus aureus [3] of 0.676 µM. The result in the experiment with Escherichia coli and in the experiment with Pseudomonas aeruginosa was inactive.
In the case of `CC(=O)NC[C@H]1CN(c2ccc(N3CCOCC3)c(F)c2)C(=O)O1` [LINEZOLID], the MIC in the experiment with Streptococcus pyogenes was 4.63 µM (≈ 1.56 µg/mL); against Enterococcus faecalis it was 9.26 µM (≈ 3.12 µg/mL); against Staphylococcus aureus [1], 9.26 µM (≈ 3.12 µg/mL); with Klebsiella pneumoniae it was 4.63 µM (≈ 1.56 µg/mL); with Bacillus cereus, 2.31 µM (≈ 0.781 µg/mL); against Staphylococcus aureus [2], 4.63 µM (≈ 1.56 µg/mL). The molecule further returned an MIC against Staphylococcus aureus [3] of 4.63 µM (≈ 1.56 µg/mL).
Regarding `CC(=O)NC[C@H]1CN(c2ccc(N3CCN(C(=O)C4CC(c5ccc(F)c(F)c5)=NO4)CC3)c(F)c2)C(=O)O1` (mixture of isomers), the MIC is 0.349 µM against Streptococcus pyogenes; 0.349 µM against Enterococcus faecalis; 0.716 µM in the experiment on Staphylococcus aureus [1]; 0.716 µM with Klebsiella pneumoniae; 0.349 µM against Bacillus cereus; 0.349 µM in the experiment on Staphylococcus aureus [2]. Moreover, it took 0.349 µM to inhibit growth with Staphylococcus aureus [3] (MIC). The outcome with Escherichia coli and with Pseudomonas aeruginosa was inactive.
Regarding `CC(=O)NC[C@H]1CN(c2ccc(N3CCN(C(=O)C4CC(c5ccsc5)=NO4)CC3)c(F)c2)C(=O)O1` (mixture of isomers), the MIC was found to be 12.1 µM in the experiment on Streptococcus pyogenes; 12.1 µM in the experiment on Enterococcus faecalis; 24.3 µM against Staphylococcus aureus [1]; 6.06 µM against Klebsiella pneumoniae; 12.1 µM in the experiment on Bacillus cereus; 6.06 µM in the experiment on Staphylococcus aureus [2]. For the same molecule, it took 12.1 µM to inhibit growth in the experiment on Staphylococcus aureus [3] (MIC). Moreover, the result with Escherichia coli and in the experiment on Pseudomonas aeruginosa was inactive.
As for `CC(=O)NC[C@H]1CN(c2ccc(N3CCN(C(=O)C4CC(c5cccc(C(F)(F)F)c5)=NO4)CC3)c(F)c2)C(=O)O1` (mixture of isomers), the minimal inhibitory concentration (MIC) amounted to 1.35 µM in the experiment on Streptococcus pyogenes; 1.35 µM with Enterococcus faecalis; 2.7 µM in the experiment on Staphylococcus aureus [1]; 2.7 µM in the experiment on Klebsiella pneumoniae; 1.35 µM in the experiment with Bacillus cereus; 1.35 µM against Staphylococcus aureus [2]. Besides, in the experiment with Staphylococcus aureus [3], the MIC amounted to 1.35 µM. Moreover, the result with Escherichia coli and in the experiment on Pseudomonas aeruginosa was inactive.
Consider `CC(=O)NC[C@H]1CN(c2ccc(N3CCN(C(=O)C4CC(c5cccc([N+](=O)[O-])c5)=NO4)CC3)c(F)c2)C(=O)O1` (mixture of isomers), for which the MIC with Streptococcus pyogenes was determined as 0.704 µM; in the experiment with Enterococcus faecalis, 0.0866 µM; with Staphylococcus aureus [1], 0.704 µM; against Klebsiella pneumoniae, 0.704 µM; against Bacillus cereus, 0.162 µM; against Staphylococcus aureus [2], 0.704 µM. Besides, the MIC with Staphylococcus aureus [3] was found to be 0.343 µM. Besides, the outcome in the experiment with Escherichia coli and in the experiment on Pseudomonas aeruginosa was inactive.
As to `CC(=O)NC[C@H]1CN(c2ccc(N3CCN(C(=O)C4CC(c5ccc(F)cc5)=NO4)CC3)c(F)c2)C(=O)O1` (mixture of isomers), the MIC against Streptococcus pyogenes was determined as 0.74 µM; in the experiment on Enterococcus faecalis, 0.74 µM; against Staphylococcus aureus [1] it was 0.74 µM; in the experiment with Klebsiella pneumoniae, 1.48 µM; with Bacillus cereus, 0.74 µM; against Staphylococcus aureus [2], 0.74 µM. In addition, the MIC against Staphylococcus aureus [3] came to 0.74 µM. The outcome in the experiment on Escherichia coli and in the experiment with Pseudomonas aeruginosa was inactive.
Regarding `COc1ccc(C2=NOC(C(=O)N3CCN(c4ccc(N5C[C@H](CNC(C)=O)OC5=O)cc4F)CC3)C2)cc1O` (mixture of isomers), the MIC against Streptococcus pyogenes is 0.703 µM; against Enterococcus faecalis, 0.342 µM; against Staphylococcus aureus [1], 0.703 µM; against Klebsiella pneumoniae it was 0.342 µM; against Bacillus cereus, 0.342 µM; in the experiment on Staphylococcus aureus [2], 0.703 µM. The molecule also gave an MIC against Staphylococcus aureus [3] of 0.342 µM. Besides, the outcome in the experiment with Escherichia coli and in the experiment on Pseudomonas aeruginosa was inactive.
Regarding `CC(=O)NC[C@H]1CN(c2ccc(N3CCN(C(=O)C4CC(c5ccco5)=NO4)CC3)c(F)c2)C(=O)O1` (mixture of isomers), the MIC worked out at 0.781 µM against Streptococcus pyogenes; 0.781 µM in the experiment with Enterococcus faecalis; 6.25 µM against Staphylococcus aureus [1]; 1.56 µM against Klebsiella pneumoniae; 1.56 µM against Bacillus cereus; 1.56 µM against Staphylococcus aureus [2]. Inhibition of growth in the experiment with Staphylococcus aureus [3] (MIC) required 0.781 µM. Also, the outcome in the experiment with Escherichia coli and in the experiment with Pseudomonas aeruginosa was inactive.
Regarding `CC(=O)NC[C@H]1CN(c2ccc(N3CCN(C(=O)C4CC(c5ccc(Cl)cc5)=NO4)CC3)c(F)c2)C(=O)O1` (mixture of isomers), the MIC in the experiment with Streptococcus pyogenes was 0.349 µM; with Enterococcus faecalis, 0.35 µM; in the experiment on Staphylococcus aureus [1] it was 2.87 µM; against Klebsiella pneumoniae, 0.166 µM; with Bacillus cereus, 0.35 µM; in the experiment on Staphylococcus aureus [2] it was 0.35 µM. The molecule also displayed an MIC against Staphylococcus aureus [3] of 0.166 µM. Also, the outcome with Escherichia coli and in the experiment with Pseudomonas aeruginosa was inactive.
